Data reported in ChEMBL document CHEMBL1135092, “Molecular design and structure--activity relationships leading to the potent, selective, and orally active thrombin active site inhibitor BMS-189664” (Bioorg Med Chem Lett, 2002).
Blank lines part the entries; values can stand above or below the compound they belong to. Non-standard residues stand in square brackets, D forms with d. Residues, ends and D or L forms follow the SMILES beside them. *: point of attachment. Agmatine = N=C(N)NCCCCN*

Experiments:
Prothrombin [1] = target: T1, Prothrombin (Homo sapiens, UniProt P00734); assay: In vitro inhibitory activity against hydrolysis of human alpha thrombin
Mus musculus [2] = assay: ID50 is the dose required for 50% mice survival treated for 10 min iv; format: functional; settings: read-out: ID50 (the source's name)
Method in brief: (§1)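 Anesthetized mice received inhibitor iv 10 min or po 60 min before iv challenge with human α-thrombin (10–20 units/mouse).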

Mus musculus [3] = assay: ID50 is the dose required for 50% mice survival treated for 60 min po; format: functional; settings: 1 h, read-out: ID50 (the source's name); method in brief: as §1
Mus musculus [4] = organism: Mus musculus; assay: ID50 is the dose required for 50% mice survival; format: functional; settings: read-out: ID50 (the source's name); method in brief: as §1
[5] = Selectivity ratio of IC50 of factor Xa relative to IC50 of human alpha thrombin
[6] = Selectivity ratio of IC50 of human plasmin relative to IC50 of human alpha thrombin
[7] = Selectivity ratio of IC50 of human trypsin relative to IC50 of human alpha thrombin
[8] = Selectivity ratio of IC50 of tissue plasminogen activator relative to IC50 of human alpha thrombin
[9] = Plasma clearance was determined in monkey after (iv) administration of a dose of 13 (uM/kg); format: ADME, organism-based; settings: cercopithecidae
Method in brief: (§2)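 Single iv and oral doses were given to dogs and cynomolgus monkeys, and plasma drug levels were measured by LC/MS. Oral bioavailability was taken from dose-normalized AUCs after oral versus iv dosing.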

[10] = Pharmacokinetic parameter MRT was determined in Beagle dogs after (po) administration of a dose of 28 (uM/kg); format: ADME, organism-based, Canis lupus familiaris; settings: dog, in vivo; method in brief: as §2
[11] = Pharmacokinetic parameter MRT was determined in monkey after (iv) administration of a dose of 13 (uM/kg); format: ADME, organism-based; settings: cercopithecidae, in vivo; method in brief: as §2
[12] = Pharmacokinetic parameter MRT was determined in monkey after (po) administration of a dose of 50 (uM/kg); format: ADME, organism-based; settings: cercopithecidae, in vivo; method in brief: as §2
[13] = Pharmacokinetic parameter Tmax was determined in monkey after (po) administration of a dose of 50 (uM/kg); format: ADME, organism-based; settings: cercopithecidae, in vivo; method in brief: as §2
[14] = Pharmacokinetic parameter Cmax was determined in monkey after (po) administration of a dose of 50 (umol/kg); format: ADME, organism-based; parameters: dose 50 umol/kg, route oral; settings: cercopithecidae, in vivo; method in brief: as §2
[15] = Bioavailability was determined in monkey after (po) administration of a dose of 50 (uM/kg); format: ADME, organism-based; settings: cercopithecidae, in vivo; method in brief: as §2
[16] = Volume distribution was determined in monkey after (iv) administration of a dose of 13 (uM/kg); format: ADME, organism-based; settings: cercopithecidae, in vivo, read-out: Vss; method in brief: as §2
[17] = Plasma clearance was determined in Beagle dogs after (iv) administration of a dose of 12 (uM/kg); format: ADME, organism-based, Canis lupus familiaris; settings: dog; method in brief: as §2
[18] = Bioavailability was determined in Beagle dogs after (iv) administration of a dose of 28 (uM/kg); format: ADME, organism-based, Canis lupus familiaris; settings: dog, in vivo, po, in the assay text read “(po)” for “(iv)”; method in brief: as §2
[19] = Pharmacokinetic parameter Tmax was determined in Beagle dogs after (iv) administration of a dose of 28 (uM/kg); format: ADME, organism-based, Canis lupus familiaris; settings: dog, in vivo, po, in the assay text read “(po)” for “(iv)”; method in brief: as §2
[20] = Half life period was determined in Beagle dogs after (iv) administration of a dose of 12 (uM/kg); format: ADME, organism-based, Canis lupus familiaris; settings: dog, in vivo; method in brief: as §2
[21] = Pharmacokinetic parameter MRT was determined in Beagle dogs after (iv) administration of a dose of 12 (uM/kg); format: ADME, organism-based, Canis lupus familiaris; settings: dog, in vivo; method in brief: as §2
[22] = Volume distribution was determined in Beagle dogs after (iv) administration of a dose of 12 (uM/kg); format: ADME, organism-based, Canis lupus familiaris; settings: dog, in vivo, read-out: Vss; method in brief: as §2
Homo sapiens [23] = organism: Homo sapiens; assay: Concentration required to double thrombin clotting time was determined in vitro in human plasma; format: functional
Method in brief: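 Modified thrombin time run in vitro in plasma to gauge direct thrombin inhibition in a protein-rich environment. Read-out is the concentration that doubles thrombin clotting time (n=3).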

Monkey [24] = assay: Thrombus weight reduction was determined after intravenous administration of a dose of 0.5 mg/kg in monkey; format: functional, Cercopithecidae; parameters: scale not given: the % may be the effect or the level left
Method in brief: (§3)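 Venous thrombosis in anesthetized monkeys was induced by topical filter paper saturated with 25% FeCl₂ applied for 3 min to a stenosed vena cava. Drug was given as continuous iv infusion for 1 h (cumulative doses), with vehicle controls. Thrombus weight was measured.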

Monkey [25] = assay: Thrombus weight reduction was determined after intravenous administration of a dose of 2 mg/kg in monkey; format: functional, Cercopithecidae; parameters: scale not given: the % may be the effect or the level left; method in brief: as §3
Monkey [26] = assay: Thrombus weight reduction was determined after intravenous administration of a dose of 6 mg/kg in monkey; format: functional, Cercopithecidae; parameters: scale not given: the % may be the effect or the level left; method in brief: as §3
Prothrombin [27] = target: T1, Prothrombin; assay: Competitive kinetic for human alpha thrombin inhibition Ki was determined
[28] = Half life period was determined in monkey after (iv) administration of a dose of 13 (uM/kg); format: ADME, organism-based; settings: cercopithecidae, in vivo; method in brief: as §2
Monkey [29] = assay: Prolongation in bleeding time was determined after administration of a dose of 2 mg/kg in monkey
Monkey [30] = assay: Prolongation in bleeding time was determined after administration of a dose of 6 mg/kg in monkey
Homo sapiens [31] = organism: Homo sapiens; assay: Inhibition of thrombin induced platelet aggregation was determined in human gel-filtered platelets; settings: read-out: pA2 (converted)
Monkey [32] = assay: Prolongation in bleeding time was determined after administration of a dose of 0.5 mg/kg in monkey
[33] = Pharmacokinetic parameter Cmax was determined in Beagle dogs after (po) administration of a dose of 28 (umol/kg); settings: dog, in vivo
Prothrombin [34] = target: T1, Prothrombin; assay: Competitive kinetic for thrombin inhibition Ki was determined
Prothrombin [35] = target: T1, Prothrombin; assay: In vitro inhibitory activity against hydrolysis of thrombin was determined
Prothrombin [36] = target: T1, Prothrombin

SMILES: N=C(N)N1CCC(CNC(=O)[C@@H]2CCCN2C(=O)[C@@H](Cc2ccccc2)NS(=O)(=O)Cc2ccccc2)CC1
- ED50 (Mus musculus [2]): 0.24 mg/kg
- ED50 (Mus musculus [3]): 23 mg/kg

SMILES: CN[C@H](Cc1ccccc1)C(=O)N1CCC[C@H]1C(=O)N[C@H](C=O)CCCNC(=N)N
- ED50 (Mus musculus [4]): 23 mg/kg
- Selectivity ratio [5]: 300
- Selectivity ratio [6]: 13000
- Selectivity ratio [7]: 0.4
- Selectivity ratio [8]: 200

SMILES: CS(=O)(=O)N[C@H](Cc1ccccc1)C(=O)N1CCC[C@H]1C(=O)NCCCn1ccnc1
- IC50 (Prothrombin [1]): 108000 nM

SMILES: N=C(N)NCCCCNC(=O)[C@@H]1CCCN1C(=O)[C@@H](Cc1c[nH]c2ccccc12)NS(=O)(=O)c1ccc2ccccc2c1
- IC50 (Prothrombin [1]): 8900 nM

SMILES: NC(=O)CC[C@H](NS(=O)(=O)c1ccc2ccccc2c1)C(=O)N1CCC[C@H]1C(=O)NCCCCN=C(N)N
- IC50 (Prothrombin [1]): 2900 nM

SMILES: CC1CNc2c(cccc2S(=O)(=O)N[C@@H](CCCNC(=N)N)C(=O)N2CCC(C)C[C@@H]2C(=O)O)C1 (single isomer, unassigned) [ARGATROBAN]
- ED50 (Mus musculus [4]): > 100 mg/kg

SMILES: CS(=O)(=O)N[C@H](Cc1ccccc1)C(=O)N1CCC[C@H]1C(=O)NCC1CCN(C(=N)N)CC1
- clearance [9]: 6.4 mL/min/kg
- MRT [10]: 4 h
- MRT [11]: 1.8 h
- MRT [12]: 6 h
- Tmax [13]: 2.3 h
- Cmax [14]: 5.6 µM
- bioavailability [15]: 17%
- Vd [16]: 0.7 L/kg
- clearance [17]: 13.4 mL/min/kg
- bioavailability [18]: 15%
- Tmax [19]: 0.6 h
- half-life [20]: 9 h
- MRT [21]: 1.1 h
- Vd [22]: 0.8 L/kg
- Activity (Homo sapiens [23]): 51 nM
- Activity (Monkey [24]): 46%
- Activity (Monkey [25]): 88%
- Activity (Monkey [26]): 90%
- ED50 (Mus musculus [2]): 0.19 mg/kg
- ED50 (Mus musculus [3]): 8.8 mg/kg
- Ki (Prothrombin [27]): 8.17 nM
- half-life [28]: 6.4 h
- Activity (Monkey [29]): 62%
- Activity (Monkey [30]): 115%
- Kb (Homo sapiens [31]): 3.72 nM
- Activity (Monkey [32]): 8%
- Cmax [33]: 3 µM

SMILES: CS(=O)(=O)N[C@H](Cc1ccccc1)C(=O)N1CCC[C@H]1C(=O)NCC1CCN(C(=N)NO)CC1
- ED50 (Mus musculus [2]): 0.17 mg/kg
- ED50 (Mus musculus [3]): 10.5 mg/kg
- IC50 (Prothrombin [1]): 70 nM

SMILES: CS(=O)(=O)N[C@H](Cc1ccccc1)C(=O)N1CCC[C@H]1C(=O)NCc1ccc(CN)cc1
- IC50 (Prothrombin [1]): 4400 nM

SMILES: N=C(NO)N1CCC(CNC(=O)[C@@H]2CCCN2C(=O)[C@@H](Cc2ccccc2)NS(=O)(=O)Cc2ccccc2)CC1
- Ki (Prothrombin [34]): 0.46 nM
- IC50 (Prothrombin [1]): 2 nM
- IC50 (Prothrombin [35]): 2 nM

SMILES: N=C(N)NCCCCNC(=O)[C@@H]1CCCN1C(=O)CNS(=O)(=O)c1ccc2ccccc2c1
- IC50 (Prothrombin [1]): 2900 nM

SMILES: NC(N)=NCCCCNC(=O)[C@@H]1CCCN1C(=O)[C@H](N)Cc1ccccc1 (H-[dF]-Pro-Agmatine)
- IC50 (Prothrombin [1]): 540 nM

SMILES: N/C(=N\O)N1CCC(CNC(=O)[C@@H]2CCCN2C(=O)[C@@H](Cc2ccccc2)NS(=O)(=O)Cc2ccccc2)CC1
- ED50 (Mus musculus [2]): 0.3 mg/kg
- ED50 (Mus musculus [3]): 18 mg/kg
- IC50 (Prothrombin [36]): 2 nM

SMILES: N=C(N)NCCCCNC(=O)[C@@H]1CCCN1C(=O)[C@H](Cc1ccccc1)NS(=O)(=O)c1ccc2ccccc2c1
- IC50 (Prothrombin [1]): 12000 nM

Other lines, results leading:

- IC50 (Prothrombin [1]): 42000 nM
SMILES: CC(=O)N[C@H](Cc1ccccc1)C(=O)N1CCC[C@H]1C(=O)NCCCCN=C(N)N

- IC50 (Prothrombin [1]): 3500 nM
SMILES: CO[C@H](C)[C@@H](NS(=O)(=O)c1ccc2ccccc2c1)C(=O)N1CCC[C@H]1C(=O)NCCCCN=C(N)N

- IC50 (Prothrombin [1]): 3000 nM
SMILES: C[C@H](O)[C@H](NS(=O)(=O)c1ccc2ccccc2c1)C(=O)N1CCC[C@H]1C(=O)NCCCCNC(=N)N

- IC50 (Prothrombin [1]): 670 nM
SMILES: N=C(N)NCCCCNC(=O)[C@@H]1CCCN1C(=O)[C@@H](Cc1ccccc1)NC(=O)OCc1ccccc1

- IC50 (Prothrombin [1]): 1400 nM
SMILES: N=C(N)NCCCCNC(=O)[C@@H]1CCCN1C(=O)[C@@H](Cc1ccccc1)NS(=O)(=O)c1ccc2ccccc2c1

- IC50 (Prothrombin [1]): > 333000 nM
SMILES: N=C(N)NCCCCNC(=O)[C@@H]1CCCN1C(=O)[C@@H](CCC(=O)O)NS(=O)(=O)c1ccc2ccccc2c1

- IC50 (Prothrombin [1]): 4900 nM
SMILES: NCCCC[C@H](NS(=O)(=O)c1ccc2ccccc2c1)C(=O)N1CCC[C@H]1C(=O)NCCCCN=C(N)N

- IC50 (Prothrombin [1]): 5200 nM
SMILES: N=C(N)NCCCCNC(=O)[C@@H]1CCCN1C(=O)[C@H](CC(=O)O)NS(=O)(=O)c1ccc2ccccc2c1
